Reference: ChEMBL document CHEMBL3526048, “In vitro metabolism of rivoglitazone, a novel peroxisome proliferator-activated receptor γ agonist, in rat, monkey, and human liver microsomes and freshly isolated hepatocytes” (Drug Metab Dispos, 2011)

Key:
[1] = Drug metabolism in rat hepatocytes assessed as formation of 2-mercapto-3-(4-((6-methoxy-1-methyl-1H-benzo[d]imidazol-2-yl)methoxy)phenyl)propanamide at 30 uM after 3 hrs by radio-HPLC/LC-MS/MS analysis in presence of NADPH-generating system and NADPH-generating system/SAM; format: ADME, cell-based, Hepatocyte
Cytochrome P450 1A2 = target: T1, Cytochrome P450 1A2 (Homo sapiens, UniProt P05177); assay: (§1) Activity of human CYP1A2 expressed in microsomes isolated from baculovirus infected insect cell assessed as enzyme-mediated 2-mercapto-3-(4-((6-methoxy-1-methyl-1H-benzo[d]imidazol-2-yl)methoxy)phenyl)propanamide formation at 20 uM after 2 hrs by radio-HPLC/LC-MS/MS analysis in presence of NADPH-generating system and NADPH-generating system/SAM; format: ADME
T1 sequence (P05177 whole entry): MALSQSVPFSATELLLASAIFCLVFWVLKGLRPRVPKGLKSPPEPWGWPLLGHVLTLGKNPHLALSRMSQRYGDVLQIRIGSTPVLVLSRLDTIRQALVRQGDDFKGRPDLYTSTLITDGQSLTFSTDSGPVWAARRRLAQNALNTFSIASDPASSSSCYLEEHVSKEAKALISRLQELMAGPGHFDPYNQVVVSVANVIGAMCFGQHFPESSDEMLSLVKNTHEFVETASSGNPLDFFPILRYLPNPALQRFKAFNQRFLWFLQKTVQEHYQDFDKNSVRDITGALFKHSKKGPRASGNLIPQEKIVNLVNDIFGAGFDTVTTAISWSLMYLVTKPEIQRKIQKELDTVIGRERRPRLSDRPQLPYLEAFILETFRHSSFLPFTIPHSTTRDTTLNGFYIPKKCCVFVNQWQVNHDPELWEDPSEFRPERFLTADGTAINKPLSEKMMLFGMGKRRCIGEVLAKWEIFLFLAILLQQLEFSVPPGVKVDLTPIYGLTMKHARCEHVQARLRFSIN
How it was run: (§2)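 Baculovirus/insect-cell microsomes expressing single human CYPs, 1 mg/ml protein, with 50 mM potassium phosphate (pH 7.4) or 100 mM Tris-HCl (pH 7.5). NADPH-generating system: 2 mM NADP⁺, 20 mM glucose 6-phosphate, 2 units/ml G6PDH, 10 mM MgCl₂. [¹⁴C]rivoglitazone at 20 μM, 2 h at 37°C with shaking. Control used insect-cell control supersomes. Stopped with acetonitrile; supernatant concentrated under nitrogen; metabolites analysed by radio-HPLC, LC-MS and LC-MS/MS.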

[2] = Drug metabolism in human hepatocytes assessed as formation of 2-mercapto-3-(4-((6-methoxy-1-methyl-1H-benzo[d]imidazol-2-yl)methoxy)phenyl)propanoic acid at 30 uM after 3 hrs by radio-HPLC/LC-MS/MS analysis in presence of UDPGA, UDPGA/SAM and NADPH-generating system; format: ADME, cell-based, Hepatocyte
[3] = Drug metabolism in cynomolgus monkey liver microsomes assessed as formation of 3-(4-((6-methoxy-1-methyl-1H-benzo[d]imidazol-2-yl)methoxy)phenyl)-2-(methylsulfonyl)propanamide at 20 uM after 2 hrs by radio-HPLC/LC-MS/MS analysis in presence of NADPH-generating system/SAM; format: ADME, Macaca fascicularis
Cytochrome P450 2C19 = Cytochrome P450 2C19 (Homo sapiens, UniProt P33261); assay: as §1, with “CYP2C19” for “CYP1A2”; format: ADME; how it was run: as §2
Cytochrome P450 2C9 = Cytochrome P450 2C9 (Homo sapiens, UniProt P11712); assay: Activity of human CYP2C9 expressed in microsomes isolated from baculovirus infected insect cell assessed as enzyme-mediated 2-((4-((2,4-dioxothiazolidin-5-yl)methyl)phenoxy)methyl)-1-methyl-1H-benzo[d]imidazol-6-yl hydrogen sulfate formation at 20 uM after 2 hrs by radio-HPLC/LC-MS/MS analysis; format: ADME
How it was run: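 Baculovirus-insect-cell microsomes expressing the human CYP (1 mg/ml protein) were incubated with [14C]rivoglitazone (20 μM) in 50 mM potassium phosphate (pH 7.4) or 100 mM Tris-HCl (pH 7.5) with an NADPH-generating system (2 mM NADP+, 20 mM glucose 6-phosphate, 2 units/ml G6PDH, 10 mM MgCl2) for 2 h at 37°C. Insect-cell control supersomes served as the control. Reactions were stopped with acetonitrile, and the concentrated supernatants were analysed by radio-HPLC, LC-MS and LC-MS/MS.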

[4] = Drug metabolism in monkey hepatocytes assessed as formation of 5-(4-((6-methoxy-1H-benzo[d]imidazol-2-yl)methoxy)benzyl)thiazolidine-2,4-dione at 30 uM after 3 hrs by radio-HPLC/LC-MS/MS analysis in presence of NADPH-generating system and NADPH-generating system/SAM; details: cynomolgus monkey
[5] = target: T2, UDP-glucuronosyltransferase 1A3 (Homo sapiens, UniProt P35503); assay: Activity of human UGT1A3 expressed in microsomes isolated from baculovirus infected insect cell assessed as enzyme-mediated 5-hydroxy-5-(4-((6-methoxy-1-methyl-1H-benzo[d]imidazol-2-yl)methoxy)benzyl)thiazolidine-2,4-dione formation at 20 uM after 4 hrs by radio-HPLC/LC-MS/MS analysis in presence of NADPH-generating system and NADPH-generating system/SAM in presence of UDPGA and UDPGA/SAM; format: ADME
T2 sequence (P35503 whole entry): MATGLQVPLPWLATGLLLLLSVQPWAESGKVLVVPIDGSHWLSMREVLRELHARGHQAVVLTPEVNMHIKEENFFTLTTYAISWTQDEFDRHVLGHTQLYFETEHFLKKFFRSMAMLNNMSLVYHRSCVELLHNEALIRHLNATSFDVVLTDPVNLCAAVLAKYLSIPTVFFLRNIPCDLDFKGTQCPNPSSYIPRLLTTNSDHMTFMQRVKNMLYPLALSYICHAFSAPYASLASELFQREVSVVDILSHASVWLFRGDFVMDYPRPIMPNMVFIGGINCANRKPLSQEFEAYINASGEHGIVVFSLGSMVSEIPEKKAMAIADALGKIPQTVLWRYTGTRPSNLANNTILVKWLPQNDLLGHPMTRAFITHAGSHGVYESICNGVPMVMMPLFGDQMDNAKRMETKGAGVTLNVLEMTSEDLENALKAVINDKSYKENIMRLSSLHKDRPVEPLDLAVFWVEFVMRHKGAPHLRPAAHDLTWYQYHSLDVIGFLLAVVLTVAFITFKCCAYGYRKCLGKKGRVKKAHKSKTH

Measured: Drug metabolism

Cytochrome P450 2C19, sequence (P33261 whole entry): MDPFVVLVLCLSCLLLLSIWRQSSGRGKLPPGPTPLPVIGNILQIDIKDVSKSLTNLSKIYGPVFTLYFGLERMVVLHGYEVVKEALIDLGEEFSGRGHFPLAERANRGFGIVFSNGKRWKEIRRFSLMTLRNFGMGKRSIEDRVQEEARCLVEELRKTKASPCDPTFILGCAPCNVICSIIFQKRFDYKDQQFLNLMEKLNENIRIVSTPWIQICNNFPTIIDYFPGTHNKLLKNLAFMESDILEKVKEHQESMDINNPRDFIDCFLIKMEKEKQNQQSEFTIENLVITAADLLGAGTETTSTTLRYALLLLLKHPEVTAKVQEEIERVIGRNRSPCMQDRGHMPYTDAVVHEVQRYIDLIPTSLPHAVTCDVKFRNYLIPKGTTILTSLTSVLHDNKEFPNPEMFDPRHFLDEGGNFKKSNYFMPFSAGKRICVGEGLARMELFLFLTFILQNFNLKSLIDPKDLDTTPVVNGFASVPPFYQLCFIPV
Cytochrome P450 2C9, sequence (P11712 whole entry): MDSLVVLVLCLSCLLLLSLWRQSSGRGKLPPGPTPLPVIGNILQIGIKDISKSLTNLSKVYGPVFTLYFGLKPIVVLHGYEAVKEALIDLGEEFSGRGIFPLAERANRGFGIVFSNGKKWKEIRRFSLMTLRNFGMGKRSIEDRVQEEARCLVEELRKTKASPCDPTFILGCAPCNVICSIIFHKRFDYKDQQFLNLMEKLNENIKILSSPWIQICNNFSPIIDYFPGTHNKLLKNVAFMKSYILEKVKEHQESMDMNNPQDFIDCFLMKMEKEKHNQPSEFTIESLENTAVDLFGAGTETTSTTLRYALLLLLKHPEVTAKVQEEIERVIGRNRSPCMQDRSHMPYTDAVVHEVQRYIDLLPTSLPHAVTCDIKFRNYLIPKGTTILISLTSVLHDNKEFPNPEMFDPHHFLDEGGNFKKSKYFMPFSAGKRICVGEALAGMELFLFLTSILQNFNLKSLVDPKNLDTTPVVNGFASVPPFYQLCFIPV

COc1ccc2nc(COc3ccc(C[14CH]4SC(=O)NC4=O)cc3)n(C)c2c1.Cl (racemic)
metabolite_detected: Cytochrome P450 1A2 | [3] | Cytochrome P450 2C19
metabolite_not_detected: all other assays above
